Legend:
[1] = Half-life of washout rate of radioactivity from the cerebellum.; type: ADME, tissue-based
Procedure, shortened: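 Rats received the 11C tracer by tail vein (3-30 MBq, 350-450 ng, buffered saline), 3 per time point. Cerebellar radioactivity (%ID/g) was followed over time after injection, and the half-life of its washout was derived from that time course.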

[2] = Log P at pH 7.4; type: physicochemical; conditions: buffer
Procedure, shortened: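 Partition of the radiolabelled compound between 1-octanol and 0.02 M phosphate buffer at pH 7.4.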

Rattus norvegicus [3] = species: Rattus norvegicus; assay: Biodistribution of radioactivity in rat thalamus upon Tail-Vein injection of [11C]-labeled compound after 15 min; type: ADME, organism-based; conditions: in vivo, iv, 0.25 h
Rattus norvegicus [4] = species: Rattus norvegicus; assay: Biodistribution of radioactivity in rat thalamus upon Tail-Vein injection of [11C]-labeled compound after 30 min; type: ADME, organism-based; conditions: in vivo, iv, 0.5 h
Rattus norvegicus [5] = species: Rattus norvegicus; assay: Biodistribution of radioactivity in rat blood upon Tail-Vein injection of [11C]-labeled compound after 15 min; type: ADME, organism-based; conditions: in vivo, iv, 0.25 h
Rattus norvegicus [6] = species: Rattus norvegicus; assay: Biodistribution of radioactivity in rat blood upon Tail-Vein injection of [11C]-labeled compound after 30 min upon; type: ADME, organism-based; conditions: in vivo, iv, 0.5 h
Rattus norvegicus [7] = species: Rattus norvegicus; assay: Biodistribution of radioactivity in rat blood upon Tail-Vein injection of [11C]-labeled compound after 5 min; type: ADME, organism-based; conditions: in vivo, iv
Rattus norvegicus [8] = species: Rattus norvegicus; assay: Biodistribution of radioactivity in rat blood upon Tail-Vein injection of [11C]-labeled compound after 60 min; type: ADME, organism-based; conditions: in vivo, iv, 1 h
Rattus norvegicus [9] = species: Rattus norvegicus; assay: Biodistribution of radioactivity in rat cerebellum upon Tail-Vein injection of [11C]-labeled compound after 15 min; type: ADME, organism-based; conditions: in vivo, iv, 0.25 h
Rattus norvegicus [10] = species: Rattus norvegicus; assay: Biodistribution of radioactivity in rat cerebellum upon Tail-Vein injection of [11C]-labeled compound after 30 min; type: ADME, organism-based; conditions: in vivo, iv, 0.5 h
Rattus norvegicus [11] = species: Rattus norvegicus; assay: Biodistribution of radioactivity in rat cerebellum upon Tail-Vein injection of [11C]-labeled compound after 5 min; type: ADME, organism-based; conditions: in vivo, iv
Rattus norvegicus [12] = species: Rattus norvegicus; assay: Biodistribution of radioactivity in rat cerebellum upon Tail-Vein injection of [11C]-labeled compound after 60 min; type: ADME, organism-based; conditions: in vivo, iv, 1 h
Rattus norvegicus [13] = species: Rattus norvegicus; assay: Biodistribution of radioactivity in rat cortex upon Tail-Vein injection of [11C]-labeled compound after 15 min; type: ADME, organism-based; conditions: in vivo, iv, 0.25 h
Rattus norvegicus [14] = species: Rattus norvegicus; assay: Biodistribution of radioactivity in rat cortex upon Tail-Vein injection of [11C]-labeled compound after 30 min; type: ADME, organism-based; conditions: in vivo, iv, 0.5 h
Rattus norvegicus [15] = species: Rattus norvegicus; assay: Biodistribution of radioactivity in rat thalamus upon Tail-Vein injection of [11C]-labeled compound after 5 min; type: ADME, organism-based; conditions: in vivo, iv
Rattus norvegicus [16] = species: Rattus norvegicus; assay: Biodistribution of radioactivity in rat cortex upon Tail-Vein injection of [11C]-labeled compound after 5 min; type: ADME, organism-based; conditions: in vivo, iv
Rattus norvegicus [17] = species: Rattus norvegicus; assay: Biodistribution of radioactivity in rat cortex upon Tail-Vein injection of [11C]-labeled compound after 60 min; type: ADME, organism-based; conditions: in vivo, iv, 1 h
Rattus norvegicus [18] = species: Rattus norvegicus; assay: Biodistribution of radioactivity in rat hippocampus upon Tail-Vein injection of [11C]-labeled compound after 15 min; type: ADME, organism-based; conditions: in vivo, iv, 0.25 h
Rattus norvegicus [19] = species: Rattus norvegicus; assay: Biodistribution of radioactivity in rat hippocampus upon Tail-Vein injection of [11C]-labeled compound after 30 min; type: ADME, organism-based; conditions: in vivo, iv, 0.5 h
Rattus norvegicus [20] = species: Rattus norvegicus; assay: Biodistribution of radioactivity in rat hippocampus upon Tail-Vein injection of [11C]-labeled compound after 5 min; type: ADME, organism-based; conditions: in vivo, iv
Rattus norvegicus [21] = species: Rattus norvegicus; assay: Biodistribution of radioactivity in rat hippocampus upon Tail-Vein injection of [11C]-labeled compound after 60 min; type: ADME, organism-based; conditions: in vivo, iv, 1 h
Rattus norvegicus [22] = species: Rattus norvegicus; assay: Biodistribution of radioactivity in rat hypothalamus upon Tail-Vein injection of [11C]-labeled compound after 15 min; type: ADME, organism-based; conditions: in vivo, iv, 0.25 h
Rattus norvegicus [23] = species: Rattus norvegicus; assay: Biodistribution of radioactivity in rat hypothalamus upon Tail-Vein injection of [11C]-labeled compound after 30 min; type: ADME, organism-based; conditions: in vivo, iv, 0.5 h
Rattus norvegicus [24] = species: Rattus norvegicus; assay: Biodistribution of radioactivity in rat hypothalamus upon Tail-Vein injection of [11C]-labeled compound after 5 min; type: ADME, organism-based; conditions: in vivo, iv
Rattus norvegicus [25] = species: Rattus norvegicus; assay: Biodistribution of radioactivity in rat hypothalamus upon Tail-Vein injection of [11C]-labeled compound after 60 min; type: ADME, organism-based; conditions: in vivo, iv, 1 h
Rattus norvegicus [26] = species: Rattus norvegicus; assay: Biodistribution of radioactivity in rat striatum upon Tail-Vein injection of [11C]-labeled compound after 15 min; type: ADME, organism-based; conditions: in vivo, iv, 0.25 h
Rattus norvegicus [27] = species: Rattus norvegicus; assay: Biodistribution of radioactivity in rat striatum upon Tail-Vein injection of [11C]-labeled compound after 30 min; type: ADME, organism-based; conditions: in vivo, iv, 0.5 h
Rattus norvegicus [28] = species: Rattus norvegicus; assay: Biodistribution of radioactivity in rat striatum upon Tail-Vein injection of [11C]-labeled compound after 5 min; type: ADME, organism-based; conditions: in vivo, iv
Rattus norvegicus [29] = species: Rattus norvegicus; assay: Biodistribution of radioactivity in rat striatum upon Tail-Vein injection of [11C]-labeled compound after 60 min; type: ADME, organism-based; conditions: in vivo, iv, 1 h
[30] = target: Sodium-dependent noradrenaline transporter (Homo sapiens, UniProt P23975); assay: In vitro binding affinity on cloned Norepinephrine transporter
Procedure, shortened: (§1)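 Competition binding in triplicate on membranes from cloned human transporters. Buffer 50 mM Tris-Cl pH 7.4 with 150 mM NaCl/5 mM KCl (SERT, NET) or 100 mM NaCl (DAT). Incubated 40 min at 37 °C, then filtered on PEI-soaked GF/B filters. Nonspecific binding set with duloxetine 1 µM (SERT), desipramine 10 µM (NET) or nomifensine 10 µM (DAT). IC50 from nonlinear fit; Ki by Cheng-Prusoff.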

[31] = target: Sodium-dependent serotonin transporter (Homo sapiens, UniProt P31645); assay: In vitro binding affinity on cloned Serotonin transporter
Procedure, shortened: as §1, with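 “transporters. Radioligands: SERT [3H]paroxetine 0.2 nM with 10.3 µg protein, NET [3H]nisoxetine 1.0 nM with 16.9 µg, DAT [3H]WIN 35,428 1.0 nM with 6.2 µg.” for “transporters.”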

Rattus norvegicus [32] = species: Rattus norvegicus; assay: Biodistribution of radioactivity in rat thalamus upon Tail-Vein injection of [11C]-labeled compound after 60 min; type: ADME, organism-based; conditions: in vivo, iv, 1 h
[33] = target: Sodium-dependent dopamine transporter (Homo sapiens, UniProt Q01959); assay: In vitro binding affinity on cloned Dopamine transporter
Procedure, shortened: as §1, with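 “transporters. Radioligands: SERT [3H]paroxetine 0.2 nM with 10.3 µg protein, NET [3H]nisoxetine 1.0 nM with 16.9 µg, DAT [3H]WIN 35,428 1.0 nM with 6.2 µg.” for “transporters.”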

Rattus norvegicus [34] = species: Rattus norvegicus; assay: Biodistribution of radioactivity in rat thalamus upon Tail-Vein injection of [11C]-labeled compound after 45 min; type: ADME, organism-based; conditions: in vivo, iv, 0.75 h
Rattus norvegicus [35] = species: Rattus norvegicus; assay: Biodistribution of radioactivity in rat blood upon Tail-Vein injection of [11C]-labeled compound after 30 min; type: ADME, organism-based; conditions: in vivo, iv, 0.5 h
Rattus norvegicus [36] = species: Rattus norvegicus; assay: Biodistribution of radioactivity in rat blood upon Tail-Vein injection of [11C]-labeled compound after 45 min; type: ADME, organism-based; conditions: in vivo, iv, 0.75 h
Rattus norvegicus [37] = species: Rattus norvegicus; assay: Biodistribution of radioactivity in rat cerebellum upon Tail-Vein injection of [11C]-labeled compound after 45 min; type: ADME, organism-based; conditions: in vivo, iv, 0.75 h
Rattus norvegicus [38] = species: Rattus norvegicus; assay: Biodistribution of radioactivity in rat cortex upon Tail-Vein injection of [11C]-labeled compound after 45 min; type: ADME, organism-based; conditions: in vivo, iv, 0.75 h
Rattus norvegicus [39] = species: Rattus norvegicus; assay: Biodistribution of radioactivity in rat hippocampus upon Tail-Vein injection of [11C]-labeled compound after 45 min; type: ADME, organism-based; conditions: in vivo, iv, 0.75 h
Rattus norvegicus [40] = species: Rattus norvegicus; assay: Biodistribution of radioactivity in rat hypothalamus upon Tail-Vein injection of [11C]-labeled compound after 45 min; type: ADME, organism-based; conditions: in vivo, iv, 0.75 h
Rattus norvegicus [41] = species: Rattus norvegicus; assay: Biodistribution of radioactivity in rat striatum upon Tail-Vein injection of [11C]-labeled compound after 45 min; type: ADME, organism-based; conditions: in vivo, iv, 0.75 h

Sodium-dependent dopamine transporter, sequence (Q01959 whole entry): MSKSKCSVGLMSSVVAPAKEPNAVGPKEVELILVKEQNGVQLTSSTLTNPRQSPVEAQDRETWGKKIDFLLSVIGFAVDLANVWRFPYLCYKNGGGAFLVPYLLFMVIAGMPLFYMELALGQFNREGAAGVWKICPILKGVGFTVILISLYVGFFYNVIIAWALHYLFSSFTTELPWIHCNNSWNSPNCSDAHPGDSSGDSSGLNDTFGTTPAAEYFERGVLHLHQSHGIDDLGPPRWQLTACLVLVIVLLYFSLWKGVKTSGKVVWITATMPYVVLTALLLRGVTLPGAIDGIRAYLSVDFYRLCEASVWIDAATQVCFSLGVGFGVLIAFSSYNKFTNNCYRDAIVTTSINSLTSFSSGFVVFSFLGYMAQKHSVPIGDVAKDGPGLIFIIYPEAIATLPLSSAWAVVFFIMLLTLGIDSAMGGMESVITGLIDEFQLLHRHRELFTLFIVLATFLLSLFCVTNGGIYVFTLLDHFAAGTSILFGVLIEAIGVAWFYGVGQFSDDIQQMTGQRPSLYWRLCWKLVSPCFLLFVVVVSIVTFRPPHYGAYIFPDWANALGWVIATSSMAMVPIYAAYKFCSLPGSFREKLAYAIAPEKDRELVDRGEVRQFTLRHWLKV
Sodium-dependent serotonin transporter, sequence (P31645 whole entry): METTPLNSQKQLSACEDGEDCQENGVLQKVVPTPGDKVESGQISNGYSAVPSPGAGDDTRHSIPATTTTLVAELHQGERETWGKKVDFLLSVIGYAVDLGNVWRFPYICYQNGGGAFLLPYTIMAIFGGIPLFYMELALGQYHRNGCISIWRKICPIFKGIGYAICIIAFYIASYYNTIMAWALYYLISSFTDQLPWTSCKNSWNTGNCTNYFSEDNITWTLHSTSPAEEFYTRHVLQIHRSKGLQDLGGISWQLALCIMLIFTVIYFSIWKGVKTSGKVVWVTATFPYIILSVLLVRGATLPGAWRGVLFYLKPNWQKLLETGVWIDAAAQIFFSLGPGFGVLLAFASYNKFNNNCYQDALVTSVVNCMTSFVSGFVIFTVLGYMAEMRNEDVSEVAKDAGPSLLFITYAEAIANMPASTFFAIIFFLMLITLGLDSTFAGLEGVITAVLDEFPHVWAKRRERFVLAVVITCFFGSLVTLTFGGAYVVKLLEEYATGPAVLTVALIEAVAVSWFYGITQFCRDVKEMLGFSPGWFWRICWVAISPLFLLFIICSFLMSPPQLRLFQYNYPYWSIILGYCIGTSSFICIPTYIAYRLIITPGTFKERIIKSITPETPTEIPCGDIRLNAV
Sodium-dependent noradrenaline transporter, sequence (P23975 whole entry): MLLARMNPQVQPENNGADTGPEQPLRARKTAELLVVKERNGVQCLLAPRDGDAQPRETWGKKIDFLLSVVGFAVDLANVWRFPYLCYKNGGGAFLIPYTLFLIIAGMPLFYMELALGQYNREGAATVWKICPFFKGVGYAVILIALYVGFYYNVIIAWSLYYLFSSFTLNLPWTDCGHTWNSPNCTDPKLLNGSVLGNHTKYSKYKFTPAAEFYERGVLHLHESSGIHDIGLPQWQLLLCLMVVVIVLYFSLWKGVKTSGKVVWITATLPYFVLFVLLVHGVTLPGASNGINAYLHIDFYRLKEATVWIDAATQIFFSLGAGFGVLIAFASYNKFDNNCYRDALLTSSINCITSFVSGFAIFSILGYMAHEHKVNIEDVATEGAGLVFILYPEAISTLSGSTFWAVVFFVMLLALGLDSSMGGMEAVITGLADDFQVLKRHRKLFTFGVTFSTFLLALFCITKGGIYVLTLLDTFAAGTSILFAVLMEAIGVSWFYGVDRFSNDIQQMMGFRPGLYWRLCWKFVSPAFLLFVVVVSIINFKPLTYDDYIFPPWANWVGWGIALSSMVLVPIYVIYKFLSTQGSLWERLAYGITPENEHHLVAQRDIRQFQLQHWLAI

T1/2 [1] | ID/g (Rattus norvegicus [3]) | ID/g (Rattus norvegicus [4]) | ID/g (Rattus norvegicus [5]) | ID/g (Rattus norvegicus [7]) | ID/g (Rattus norvegicus [8]) | ID/g (Rattus norvegicus [9]) | ID/g (Rattus norvegicus [10]) | ID/g (Rattus norvegicus [11]) | ID/g (Rattus norvegicus [12]) | ID/g (Rattus norvegicus [13]) | ID/g (Rattus norvegicus [14]) | ID/g (Rattus norvegicus [15]) | ID/g (Rattus norvegicus [16]) | ID/g (Rattus norvegicus [17]) | ID/g (Rattus norvegicus [18]) | ID/g (Rattus norvegicus [19]) | ID/g (Rattus norvegicus [20]) | ID/g (Rattus norvegicus [21]) | ID/g (Rattus norvegicus [22]) | other results | Compound
25.4 min | 1.54% | 1.65% | 0.28% | 0.39% | 0.08% | 0.75% | 0.47% | 1.03% | 0.23% | 1.33% | 1.14% | 1.43% | 1.39% | 0.73% | 1.12% | 1.04% | 1.06% | 0.74% | 1.48% | logD ([2]; read-out: logD): 3.55; ID/g (Rattus norvegicus [6]): 0.14%; ID/g (Rattus norvegicus [23]): 1.47%; ID/g (Rattus norvegicus [24]): 1.36%; ID/g (Rattus norvegicus [25]): 1.19%; ID/g (Rattus norvegicus [26]): 1.34%; ID/g (Rattus norvegicus [27]): 1.17%; ID/g (Rattus norvegicus [28]): 1.36%; ID/g (Rattus norvegicus [29]): 0.79%; Ki [30]: 230 nM; Ki [31]: 0.27 nM; ID/g (Rattus norvegicus [32]): 1.24%; Ki [33]: 115 nM | CN(C)Cc1ccccc1Sc1ccc(Cl)cc1N
15.6 min | 1.21% | 0.8% | 0.31% | 0.58% | 0.06% | 0.54% | 0.27% | 0.76% | 0.07% | 1.29% | 0.74% | 1.15% | 1.46% | 0.32% | 1.06% | 0.72% | 1.13% | 0.35% | 1.39% | logD [2]: 2.707; ID/g (Rattus norvegicus [34]): 0.64%; ID/g (Rattus norvegicus [35]): 0.22%; ID/g (Rattus norvegicus [36]): 0.1%; ID/g (Rattus norvegicus [37]): 0.13%; ID/g (Rattus norvegicus [38]): 0.48%; ID/g (Rattus norvegicus [39]): 0.49%; ID/g (Rattus norvegicus [23]): 1.02%; ID/g (Rattus norvegicus [40]): 0.8%; ID/g (Rattus norvegicus [24]): 1.25%; ID/g (Rattus norvegicus [25]): 0.62%; ID/g (Rattus norvegicus [26]): 1.24%; ID/g (Rattus norvegicus [27]): 0.77%; ID/g (Rattus norvegicus [41]): 0.55%; ID/g (Rattus norvegicus [28]): 1.24%; ID/g (Rattus norvegicus [29]): 0.35%; Ki [31]: 1.1 nM; ID/g (Rattus norvegicus [32]): 0.49%; Ki [33]: 1420 nM | CN(C)Cc1ccccc1Sc1ccc(C#N)cc1N [DASB]

Source: ChEMBL document CHEMBL1133614, “Novel radiotracers for imaging the serotonin transporter by positron emission tomography: synthesis, radiosynthesis, and in vitro and ex vivo evaluation of (11)C-labeled 2-(phenylthio)araalkylamines” (J Med Chem, 2000)
